The values that follow come from publication PMC8123931 (Nature chemical biology, 2020).

Series [1] concerns the target T1, EGFR L858R/T790M/C797S (Homo sapiens, UniProt P00533, C797S/L858R/T790M). Kind of series: MaMTH-DS assay and screen, EGFR L858R/T790M/C797S bait with Shc1 prey. It is filed as cell-based.
Series [2] concerns the target T1, EGFR L858R/T790M/C797S. Kind of series: In vitro kinase assay, recombinant kinase domain. Format: biochemical.
For another series, the target named is EGFR ex19del/T790M/C797S (Homo sapiens, UniProt P00533, C797S/DEL746-750/T790M). Put plainly: In vitro kinase assay, recombinant kinase domain. It is filed as biochemical.
Series [3] addresses purified pig brain tubulin (Sus scrofa, UniProt P02550+P02554). Put plainly: In vitro microtubule dynamics assay with mCherry-EB3. Format: biochemical.
For series [4], the target named is T1, EGFR L858R/T790M/C797S. Kind of series: MaMTH-DS assay, EGFR L858R/T790M/C797S bait with CrkII and Hsp90. Format: cell-based.
Another series deals with MaMTH stable bait cells. Kind of series: Reporter cell viability. It is filed as cell-based. The conditions noted are these: ALK bait cells. In a few lines:
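MaMTH stable bait cells seeded at 10,000 cells/well in 96-well plates. Next day treated across a dose range of test compound, with 0.5 μg/mL tetracycline to induce bait expression. Viability measured by CellTiter-Glo luminescence after 72 h of drug exposure.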

In the next series the target is ALK (Homo sapiens, UniProt Q9UM73). As to conditions: dose response.
Chain of ALK (Q9UM73 19-1620): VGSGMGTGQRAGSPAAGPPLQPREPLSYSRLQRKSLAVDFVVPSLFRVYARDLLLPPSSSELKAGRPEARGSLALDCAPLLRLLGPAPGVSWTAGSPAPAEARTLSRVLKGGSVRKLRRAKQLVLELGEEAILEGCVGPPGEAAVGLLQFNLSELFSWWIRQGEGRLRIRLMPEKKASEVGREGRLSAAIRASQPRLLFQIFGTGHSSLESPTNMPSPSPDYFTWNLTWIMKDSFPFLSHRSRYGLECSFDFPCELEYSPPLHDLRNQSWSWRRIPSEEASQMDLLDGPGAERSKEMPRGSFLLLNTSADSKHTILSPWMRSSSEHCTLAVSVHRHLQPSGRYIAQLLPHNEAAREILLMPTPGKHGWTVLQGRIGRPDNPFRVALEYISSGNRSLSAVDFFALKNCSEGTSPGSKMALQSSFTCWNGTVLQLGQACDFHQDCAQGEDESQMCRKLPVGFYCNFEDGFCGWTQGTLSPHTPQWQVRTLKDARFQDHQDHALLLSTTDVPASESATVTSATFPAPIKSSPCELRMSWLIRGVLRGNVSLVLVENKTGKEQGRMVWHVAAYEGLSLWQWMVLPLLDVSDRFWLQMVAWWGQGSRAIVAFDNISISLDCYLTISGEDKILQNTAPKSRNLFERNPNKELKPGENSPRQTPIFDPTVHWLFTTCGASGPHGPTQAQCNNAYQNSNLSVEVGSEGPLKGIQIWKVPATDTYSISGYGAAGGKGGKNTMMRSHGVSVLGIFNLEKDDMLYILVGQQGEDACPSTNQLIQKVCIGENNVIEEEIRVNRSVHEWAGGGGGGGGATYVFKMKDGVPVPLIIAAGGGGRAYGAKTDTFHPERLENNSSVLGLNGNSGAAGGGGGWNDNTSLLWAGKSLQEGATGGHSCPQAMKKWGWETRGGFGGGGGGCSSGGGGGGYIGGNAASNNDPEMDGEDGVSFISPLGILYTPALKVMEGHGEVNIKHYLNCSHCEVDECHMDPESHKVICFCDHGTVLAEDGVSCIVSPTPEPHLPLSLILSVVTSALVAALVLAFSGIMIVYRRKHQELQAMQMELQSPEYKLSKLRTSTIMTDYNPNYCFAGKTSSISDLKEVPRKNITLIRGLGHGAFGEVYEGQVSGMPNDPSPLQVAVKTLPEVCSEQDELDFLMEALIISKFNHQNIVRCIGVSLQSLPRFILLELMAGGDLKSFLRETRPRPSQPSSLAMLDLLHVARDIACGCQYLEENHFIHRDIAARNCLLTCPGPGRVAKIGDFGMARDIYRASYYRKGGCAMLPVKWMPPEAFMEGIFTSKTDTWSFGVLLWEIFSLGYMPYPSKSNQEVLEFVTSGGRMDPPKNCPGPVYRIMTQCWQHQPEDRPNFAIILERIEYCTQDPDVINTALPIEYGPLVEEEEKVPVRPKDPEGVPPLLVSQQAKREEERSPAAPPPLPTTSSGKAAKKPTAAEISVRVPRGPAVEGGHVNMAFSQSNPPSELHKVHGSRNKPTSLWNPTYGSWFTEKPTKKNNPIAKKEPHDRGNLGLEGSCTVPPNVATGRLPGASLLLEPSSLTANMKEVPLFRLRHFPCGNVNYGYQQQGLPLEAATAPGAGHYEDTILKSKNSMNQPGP
Series [5] relates to RTK bait (MET, FGFR4, AXL, ALK, EGFR). The conditions noted are these: ALK bait.

Like-named read-outs stand apart in the source and are kept apart here.

Chain of purified pig brain tubulin (P02550 whole entry): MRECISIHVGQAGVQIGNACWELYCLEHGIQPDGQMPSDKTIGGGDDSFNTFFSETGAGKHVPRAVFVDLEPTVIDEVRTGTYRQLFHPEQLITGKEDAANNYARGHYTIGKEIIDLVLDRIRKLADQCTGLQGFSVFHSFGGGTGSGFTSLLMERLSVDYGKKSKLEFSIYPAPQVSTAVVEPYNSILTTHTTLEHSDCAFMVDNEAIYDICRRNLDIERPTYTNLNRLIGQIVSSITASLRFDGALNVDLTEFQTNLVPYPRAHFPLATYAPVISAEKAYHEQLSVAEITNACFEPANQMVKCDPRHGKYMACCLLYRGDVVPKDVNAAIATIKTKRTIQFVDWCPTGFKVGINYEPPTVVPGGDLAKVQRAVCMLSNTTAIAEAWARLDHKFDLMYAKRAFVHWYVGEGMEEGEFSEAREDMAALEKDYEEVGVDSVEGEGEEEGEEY
Chain of purified pig brain tubulin (P02554 whole entry): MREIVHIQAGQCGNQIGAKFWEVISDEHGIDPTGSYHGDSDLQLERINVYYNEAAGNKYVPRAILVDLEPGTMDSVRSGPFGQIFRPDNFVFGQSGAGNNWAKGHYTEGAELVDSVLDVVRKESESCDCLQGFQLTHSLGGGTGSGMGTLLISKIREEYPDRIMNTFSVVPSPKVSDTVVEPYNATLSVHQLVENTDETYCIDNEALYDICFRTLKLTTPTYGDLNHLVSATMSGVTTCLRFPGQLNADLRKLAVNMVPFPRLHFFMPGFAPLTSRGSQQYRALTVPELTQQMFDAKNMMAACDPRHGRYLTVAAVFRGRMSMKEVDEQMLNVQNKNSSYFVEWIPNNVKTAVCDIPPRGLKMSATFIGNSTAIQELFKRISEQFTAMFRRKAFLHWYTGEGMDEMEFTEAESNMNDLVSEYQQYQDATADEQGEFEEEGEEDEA

Consider `CCN(CC)c1ccc2cc(-c3nc4ccccc4o3)c(=O)oc2c1` [EMI1, 3-(1,3-benzoxazol-2-yl)-7-(diethylamino)-2H-chromen-2-one], for which the “interaction of Shc1 with EGFR L858R/T790M/C797S (in words)” value at EGFR L858R/T790M/C797S [1] is given as “potently reducing the interaction of EGFR triple mutant with Shc1”; at EGFR L858R/T790M/C797S [1] (listed as ChemBridge compound 5213777), “robust, dose-dependent inhibition”. In addition, the “inhibition of kinase activity of EGFR triple-mutant protein” value at EGFR L858R/T790M/C797S [2] and at EGFR ex19del/T790M/C797S was “no inhibition of the kinase activity” throughout. Also, the “microtubule dynamics (growth rate, time, catastrophe frequency)” value in series [3] was “reduced microtubule growth rate and time, while increasing catastrophe frequency”. Also, at EGFR L858R/T790M/C797S [4], the “interaction of CrkII with EGFR L858R/T790M/C797S” value is “inhibited interaction of both proteins with EGFR at a level similar to that observed with Shc1”. For the same compound, the “interaction of Hsp90 with EGFR L858R/T790M/C797S” value at EGFR L858R/T790M/C797S [4] is reported as “inhibited interaction of both proteins with EGFR at a level similar to that observed with Shc1”.

`COc1cc(N2CCC(N3CCN(C)CC3)CC2)ccc1Nc1ncc(Cl)c(Nc2ccccc2P(C)(C)=O)n1` [brigatinib]: in the series with MaMTH stable bait cells, the reporter cell viability result is “cell viability was unaffected”. The “ALK activity (interaction with Shc1)” value on ALK is “strongly reduced, in a dose-dependent manner”. Moreover, the bait expression level result in series [5] is reported as “not altered by compound”.
